Key:
Tyrosinase = target: T1, Tyrosinase (Agaricus bisporus, UniProt O42713); test: Inhibition of mushroom tyrosinase activity after 20 mins
T1 sequence (O42713 whole entry): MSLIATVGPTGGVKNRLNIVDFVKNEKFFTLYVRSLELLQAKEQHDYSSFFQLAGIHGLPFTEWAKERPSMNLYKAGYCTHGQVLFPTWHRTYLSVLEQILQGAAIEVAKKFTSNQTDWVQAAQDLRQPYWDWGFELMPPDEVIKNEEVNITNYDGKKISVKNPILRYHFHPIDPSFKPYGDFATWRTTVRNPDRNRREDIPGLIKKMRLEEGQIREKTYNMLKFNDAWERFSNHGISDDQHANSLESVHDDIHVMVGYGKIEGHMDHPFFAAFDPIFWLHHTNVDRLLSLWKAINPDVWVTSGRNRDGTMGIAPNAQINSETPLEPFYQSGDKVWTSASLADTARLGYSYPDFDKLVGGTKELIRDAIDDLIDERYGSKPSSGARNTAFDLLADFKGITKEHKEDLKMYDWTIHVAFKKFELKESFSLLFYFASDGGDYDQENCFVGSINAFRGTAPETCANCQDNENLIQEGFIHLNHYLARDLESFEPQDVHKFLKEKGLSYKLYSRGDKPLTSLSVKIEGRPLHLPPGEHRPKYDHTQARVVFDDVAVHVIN
Procedure, shortened: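 Mushroom tyrosinase (2100 U/ml stock in 0.05 M phosphate pH 6.5) with 1.5 mM tyrosine stock in 0.1 M phosphate buffer pH 6.5; incubated 20 min at 37 °C, read on microplate reader. IC50 = concentration inhibiting 50% of enzyme activity, from logarithmic concentration-inhibition curves, mean of three experiments.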

[1] = Cytotoxicity against C57BL/6J mouse Melan-a cells assessed as cell survival at 80 uM by modified crystal violet assay; format: cell-based; conditions: read-out: Survival
Procedure, shortened: (§1)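 Murine melan-a melanocytes (from C57BL/6 J mice) seeded at 2 × 10⁵ cells/ml, compound added in triplicate; medium changed daily over 4 d culture. Viability by modified crystal violet: PBS wash, 0.1% crystal violet in 10% ethanol 5 min at room temperature, four distilled-water rinses, retained dye extracted with 95% ethanol 10 min at room temperature. Reported as % survival at the stated concentration.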

Melan-a = test: Inhibition of melanin formation in C57BL/6J mouse Melan-a cells; format: functional, cell-based
Procedure, shortened: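 Murine melan-a melanocytes (C57BL/6J origin) seeded at 2 × 10⁵ cells/ml, compounds added in triplicate; medium changed daily, 4 d culture. Cells lysed in 1 N NaOH, relative melanin read at 400 nm. IC50 from logarithmic concentration-inhibition curves, means of three experiments. Viability by crystal violet (0.1% in 10% ethanol, 5 min RT; extracted with 95% ethanol 10 min).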

[2] = Cytotoxicity against C57BL/6J mouse Melan-a cells assessed as cell survival at 30 uM by modified crystal violet assay; format: cell-based; conditions: read-out: Survival; procedure, shortened: as §1
[3] = Cytotoxicity against C57BL/6J mouse Melan-a cells assessed as cell survival at 20 uM by modified crystal violet assay; format: cell-based; conditions: read-out: Survival; procedure, shortened: as §1
[4] = Cytotoxicity against C57BL/6J mouse Melan-a cells assessed as cell survival at 10 uM by modified crystal violet assay
[5] = Cytotoxicity against C57BL/6J mouse Melan-a cells assessed as cell survival at 50 uM by modified crystal violet assay; format: cell-based; conditions: read-out: Survival; procedure, shortened: as §1

SMILES	IC50 (Tyrosinase)	viability at 80 µM [1]	IC50 (Melan-a)	viability at 30 µM [2]	viability at 20 µM [3]	viability at 10 µM [4]	viability at 50 µM [5]
CCCCc1ccc(O)cc1O [RUCINOL]	0.15 µM	98.2%	21.6 µM	–	–	–	–
O=C(NC12CC3CC(CC(C3)C1)C2)c1cc(O)cc(O)c1	> 200 µM	–	12.5 µM	91.3%	–	–	–
O=C(NC12CC3CC(CC(C3)C1)C2)c1cccc(O)c1O	> 200 µM	–	0.73 µM	–	96.2%	–	–
O=C(NC12CC3CC(CC(C3)C1)C2)c1ccc(O)c(O)c1	> 200 µM	–	1.25 µM	95.2%	–	–	–
Oc1ccc(C23CC4CC(CC(C4)C2)C3)c(O)c1	0.9 µM	–	8.82 µM	–	91.7%	–	–
O=C(NC12CC3CC(CC(C3)C1)C2)c1cc(O)ccc1O	> 200 µM	–	9.82 µM	–	99.1%	–	–
Oc1ccc(O)cc1 [HYDROQUINONE]	9.81 µM	–	3.97 µM	–	–	87.3%	–
O=C(NC12CC3CC(CC(C3)C1)C2)c1ccc(O)cc1O	> 200 µM	–	34.1 µM	–	–	–	99.2%

Reference: ChEMBL document CHEMBL1152877, “Studies on depigmenting activities of dihydroxyl benzamide derivatives containing adamantane moiety” (Bioorg Med Chem Lett, 2009)
